Results on 24 compounds are retold here after ChEMBL document CHEMBL3865815, “Synthesis, anti-cancer evaluation of benzenesulfonamide derivatives as potent tubulin-targeting agents” (Eur J Med Chem, 2016).

In brackets after ≈: the same amount, converted by molar mass. Activity calls are given as the source filed them. The calls are words filed in the database; no cut-off is given here. Some results are limits rather than exact numbers.

The nature of data set [1]: Antiproliferative activity against human HepG2 cells after 72 hrs by MTT assay. Type of data set: functional, cell-based. The settings on record: HepG2, 72 h. In a few lines:
(§1)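 Cells grown in RPMI 1640 with heat-inactivated 10% FBS, 1 mmol/L sodium pyruvate and 2 mmol/L L-glutamine at 37 °C, 5% CO2. Seeded at 3.5×10^4 cells/mL and left 24 h, then exposed to compound for 72 h; DMSO control at 0.5% final. Surviving cells measured by MTT, OD 492/620 nm. IC50 taken from triplicate experiments.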

Data set [2] can be described thus: Antiproliferative activity against human HCT116 cells after 72 hrs by MTT assay. In kind it is functional, cell-based. The settings on record: HCT-116, 72 h. A digest of the protocol: as §1
For orientation: Formazan colour is commonly taken as a measure of viable cells.

A short description of data set [3]: Antiproliferative activity against human PC3 cells after 72 hrs by MTT assay. Type of data set: functional, cell-based. The note with it: PC-3, 72 h. A digest of the protocol:
as §1

The nature of data set [4]: Antiproliferative activity against human SKOV3 cells after 72 hrs by MTT assay. In kind it is functional, cell-based. The note with it: SK-OV-3, 72 h. A digest of the protocol:
as §1

For data set [5], the species on record is Bos taurus. The experiment in a line: Induction of bovine tubulin polymerization at 10 uM preincubated followed by GTP addition by spectrophotometric analysis. In a few lines:
(§2)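 Bovine brain tubulin rich in microtubule-associated protein, 2 mg/mL, in 80 mM PIPES pH 6.9, 2 mM MgCl2, 0.5 mM EGTA and 5% glycerol, incubated with test agent or DMSO in cuvettes. Polymerization started with 1 mM GTP at 37 °C and followed by absorbance at 340 nm.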

Data set [6] is filed under the species Bos taurus. Put plainly: Inhibition of bovine tubulin assessed as induction of microtubule depolymerization at 3 uM preincubated with compound followed by GTP addition by spectrophotometric analysis. A digest of the protocol: as §2
Data set [7] can be described thus: Solubility of compound in pure water at 25 degC. Type of data set: physicochemical. A digest of the protocol:
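Measured in pure water at 25 °C.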

Data set [8] is described as follows: Antiproliferative activity against human KB cells after 72 hrs by MTT assay. In kind it is functional, cell-based. A digest of the protocol: as §1
Data set [9] relates to SW480. The experiment in a line: Induction of apoptosis in human SW480 cells assessed as accumulation of cells at M2 quadrant at 50 nM after 24 hrs by propidium iodide-staining based FACS analysis (reference value: 96.68 %). Type of data set: functional. A digest of the protocol: (§3)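 SW480 cells grown in 60 mm dishes to 70–80% confluence and treated 24 h, with DMSO as vehicle. All cells harvested, fixed in 70% alcohol and washed twice in cold PBS. Stained 30 min at 37 °C in 5 µg/ml propidium iodide, 100 µg/ml RNase and 0.2% Triton X-100, then analysed by flow cytometry.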
A general note: A flow cytometer gives signals particle by particle.

The nature of data set [10]: Antiproliferative activity against human KB/VCR cells after 72 hrs by MTT assay. Type of data set: functional, cell-based. A digest of the protocol: as §1
A short description of data set [11]: Antiproliferative activity against human MCF7 cells after 72 hrs by MTT assay. The note with it: MCF7, 72 h. Type of data set: functional, cell-based. In a few lines: as §1
Data set [12] deals with A549. Put plainly: Inhibition of alpha tubulin polymerization in human A549 cells at 200 nM by Hoechst 33258 staining based fluorescent microscopic analysis. In kind it is cell-based. A digest of the protocol: (§4)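 A549 cells treated 24 h with agent (200 nM or 50 nM) or DMSO control. α-Tubulin stained with primary antibody and DyLight488 secondary antibody, nuclei with Hoechst 33258. Imaged by fluorescence microscopy.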

For data set [13], the system named is SW480. The experiment in a line: Induction of apoptosis in human SW480 cells assessed as early apoptotic cells at 50 nM after 24 hrs by propidium iodide-staining based FACS analysis (reference value: 3.41 %). In kind it is functional. A digest of the protocol:
as §3

The nature of data set [14]: Antiproliferative activity against human K562 cells after 72 hrs by MTT assay. The settings on record: K562, 72 h. In kind it is functional, cell-based. A digest of the protocol:
as §1

Data set [15] is described as follows: Antiproliferative activity against human MCF7/ADR cells after 72 hrs by MTT assay. Type of data set: functional, cell-based. The note with it: NCI/ADR-RES. A digest of the protocol: as §1
Data set [16] is described as follows: Antiproliferative activity against human K562/A02 cells after 72 hrs by MTT assay. The settings on record: K562/A02, 72 h. Type of data set: functional, cell-based. A digest of the protocol:
as §1

The species entered for data set [17] is Bos taurus. The experiment in a line: Inhibition of bovine tubulin assessed as induction of microtubule depolymerization at 1 uM preincubated with compound followed by GTP addition by spectrophotometric analysis. A digest of the protocol:
as §2

Data set [18] deals with A549. The experiment in a line: Inhibition of alpha tubulin polymerization in human A549 cells at 50 nM by Hoechst 33258 staining based fluorescent microscopic analysis. In kind it is cell-based. A digest of the protocol:
as §4

As to `O=S(=O)(c1ccc(-c2cnc(C3CC3)o2)cc1)N1CCCSc2ccccc21`, the IC50 (usually the concentration needed to halve the response being measured) amounted to 27 nM in [1], 88 nM in [2], 34 nM in data set [3] and 49 nM in [4].

For the compound `O=S(=O)(c1ccc(-c2cnc(C3CC3)o2)cc1)N1CCCOc2ccccc21`, the IC50 is 40 nM in [1], 40 nM in [2], 27 nM in data set [3] and 36 nM in data set [4].

On to `CC(=O)O[C@H]1C(=O)[C@@]2(C)[C@H]([C@H](OC(=O)c3ccccc3)[C@]3(O)C[C@H](OC(=O)[C@H](O)[C@@H](NC(=O)c4ccccc4)c4ccccc4)C(C)=C1C3(C)C)[C@]1(OC(C)=O)CO[C@@H]1C[C@@H]2O`, for which, in the data set filed under Bos taurus [5], the result was Active.

Turning to `O=S(=O)(c1ccc(-c2cnc(C3CC3)o2)cc1)N1CCCCc2ccccc21`, the IC50 in [1] turned out to be 73 nM; in data set [2], 72 nM; in data set [3] it was 39 nM; in [4], 38 nM.

`COc1ccc2c(c1)N(S(=O)(=O)c1ccc(-c3cnc(C4CC4)o3)cc1)CCCO2`: the IC50 in data set [1] came to 49 nM; in data set [2], 47 nM; in data set [3], 14 nM; in [4], 53 nM.

Take `COC(=O)Nc1nc2cc(C(=O)c3cccs3)ccc2[nH]1`: the inhibition entry in the data set listed under Bos taurus [6] was “Active”.

With `O=S(=O)(c1ccc(-c2cnc(C3CC3)o2)cc1)N1CCCOc2ccc(F)cc21`, the IC50 in [1] came out at 36 nM; in data set [2], 24 nM; in [3], 18 nM; in [8] it was 7 nM; in data set [10], 7 nM; in data set [11] it was 21 nM. The IC50 in data set [4] was 15 nM; in [14], 8 nM; in data set [15], 20 nM; in [16] it was 13 nM. The solubility (in general, the dissolved amount per volume that the medium holds) in [7] turned out to be 10 µg/mL (≈ 24.1 µM). For the same compound, the Activity was 92.28% in the data set with SW480 [9] and 7.74% in the data set on SW480 [13]. For the same compound, the inhibition entry with A549 [12] and in the data set filed under Bos taurus [17] was “Active” in each case.

For the compound `CN1CCN(S(=O)(=O)c2ccc(-c3cnc(C4CC4)o3)cc2)c2ccccc2C1`, the IC50 in data set [1] stood at 525 nM; in data set [2], 256 nM; in [3] it was 347 nM; in data set [4], 199 nM.

For the compound `O=S(=O)(c1ccc(-c2cnc(C3CC3)o2)cc1)N1CCCOc2ccc(Cl)cc21`, the IC50 in data set [1] was found to be 28 nM; in data set [2], 39 nM; in data set [3], 18 nM; in data set [4], 19 nM.

Take `O=[N+]([O-])c1ccc2c(c1)N(S(=O)(=O)c1ccc(-c3cnc(C4CC4)o3)cc1)CCCO2`: the IC50 in data set [1] stood at 149 nM; in [2], 133 nM; in data set [3], 119 nM; in data set [4], 53 nM.

For the compound `O=S(=O)(c1ccc(-c2cnc(C3CC3)o2)cc1)N1CCCc2ccccc21`, the 50% inhibitory concentration (IC50) in data set [1] was 29 nM; in [2] it was 49 nM; in data set [3], 38 nM; in data set [4], 47 nM.

In the case of `COc1cccc2c1C(=O)c1c(O)c3c(c(O)c1C2=O)C[C@@](O)(C(=O)CO)C[C@@H]3O[C@H]1C[C@H](N)[C@H](O)[C@H](C)O1` [DOXORUBICIN], the half-inhibitory concentration (IC50) turned out to be 141 nM in data set [8]; 1290 nM in data set [10]; 140 nM in data set [11]; 6 nM in [14]; 2940 nM in data set [15]; 5960 nM in data set [16].

As for `Nc1ccc2c(c1)OCCCN2S(=O)(=O)c1ccc(-c2cnc(C3CC3)o2)cc1`, the 50% inhibitory concentration (IC50) in data set [1] amounted to 100 nM; in data set [2] it was 87 nM; in [3], 33 nM; in data set [4], 56 nM.

Turning to `O=S(=O)(c1ccc(-c2cnc(C3CC3)o2)cc1)N1CCOc2ccccc21`, the IC50 in data set [1] is 58 nM; in [2], 71 nM; in data set [3] it was 77 nM; in data set [4] it was 47 nM.

With `O=[N+]([O-])c1ccc2c(c1)OCCCN2S(=O)(=O)c1ccc(-c2cnc(C3CC3)o2)cc1`, the IC50 in [1] was found to be 71 nM; in data set [2], 145 nM; in data set [3], 72 nM; in data set [4] it was 120 nM.

With `COc1ccc2c(c1)OCCCN2S(=O)(=O)c1ccc(-c2cnc(C3CC3)o2)cc1`, the IC50 in [1] was determined as 229 nM; in [2] it was 223 nM; in data set [3] it was 271 nM; in data set [4] it was 185 nM.

In the case of `O=S(=O)(c1ccc(-c2cnc(C3CC3)o2)cc1)N1CCOCc2ccccc21`, the IC50 in [1] stood at 242 nM; in data set [2], 187 nM; in [3], 137 nM; in data set [4], 175 nM.

As to `O=S1(=O)CCCN(S(=O)(=O)c2ccc(-c3cnc(C4CC4)o3)cc2)c2ccccc21`, the half-maximal inhibitory concentration (IC50) was found to be 2170 nM in data set [1], 263 nM in data set [2], 5880 nM in [3] and 1620 nM in data set [4].

`CC[C@]1(O)C[C@H]2CN(CCc3c([nH]c4ccccc34)[C@@](C(=O)OC)(c3cc4c(cc3OC)N(C=O)[C@H]3[C@@](O)(C(=O)OC)[C@H](OC(C)=O)[C@]5(CC)C=CCN6CC[C@]43[C@@H]65)C2)C1` [VINCRISTINE]: the IC50 stood at 36 nM in data set [8]; 871 nM in data set [10]; 29 nM in data set [11]; 4 nM in data set [14]; 308 nM in [15]; 926 nM in data set [16]. In addition, in the data set with A549 [18], the inhibition entry is “Active”.

With `O=S(=O)(c1ccc(-c2cnc(C3CC3)o2)cc1)N1CCCOc2cc(F)ccc21`, the IC50 in data set [1] is 65 nM; in [2] it was 30 nM; in data set [3], 42 nM; in data set [8], 15 nM; in data set [10], 12 nM; in data set [11], 6 nM. The IC50 in [4] is 28 nM; in data set [14], 14 nM; in data set [15], 12 nM; in data set [16], 46 nM. The inhibition result in the data set with A549 [12] and in the data set listed under Bos taurus [17] was “Active” in each case.

Regarding `O=S(=O)(c1ccc(-c2cnc(C3CC3)o2)cc1)N1CCC[S+]([O-])c2ccccc21` (centres undefined), the IC50 in [1], in [2], in [3] and in data set [4] was over 1000 nM each time.

Take `O=S(=O)(c1ccc(-c2cnc(C3CC3)o2)cc1)N1CCSc2ccccc21`: the IC50 was found to be 48 nM in [1], 45 nM in [2], 49 nM in [3] and 39 nM in [4].

As to `Cc1ccc2c(c1)OCCCN2S(=O)(=O)c1ccc(-c2cnc(C3CC3)o2)cc1`, the IC50 was 795 nM in data set [1], 766 nM in data set [2], 241 nM in data set [3] and 179 nM in data set [4].

In the case of `Cc1ccc2c(c1)N(S(=O)(=O)c1ccc(-c3cnc(C4CC4)o3)cc1)CCCO2`, the IC50 in data set [1] was 31 nM; in data set [2] it was 29 nM; in data set [3] it was 41 nM; in data set [4], 34 nM.
